Experimental data published in ChEMBL document CHEMBL1142288, “Synthesis and biological evaluation of pyrroloiminoquinone derivatives” (Bioorg Med Chem, 2008).
pIC50: −log10 of the molar value. Active and inactive are the calls of the source. The rule behind the calls is not given here.

Columns and labels:
Homo sapiens [1] = species: Homo sapiens; assay: Inhibition of human recombinant topoisomerase 2 assessed as relaxation of supercoiled pBR322 plasmid DNA at 10 to 50 uM
HeLa [2] = assay: Antiproliferative activity against human HeLa cells after 72 hrs by trypan blue test; assay type: functional, cell-based
Outline: (§1)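 HeLa (Ham's F-12, 10% heat-inactivated FCS) or HL-60 (RPMI 1640, 15% heat-inactivated FCS), both with penicillin/streptomycin/amphotericin; 4 · 10⁴ cells/well seeded in duplicate, 72 h drug exposure. Viability by Trypan blue; IC50 = concentration giving 50% reduction in cell number versus untreated controls.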

HL-60 = assay: Antiproliferative activity against human HL60 cells after 72 hrs by trypan blue test; assay type: functional, cell-based; conditions: HL-60, 72 h; outline: as §1
NCI-H460 = assay: Antiproliferative activity against human NCI-H460 cells after 72 hrs; conditions: NCI-H460, 72 h
HeLa [3] = assay: Induction of apoptosis in human HeLa cells assessed as DNA fragmentation at 100 uM after 24 hrs; assay type: functional, cell-based
Outline: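 HeLa cells (5 · 10⁵) incubated 24 h at 37 °C, medium replaced, test agent added; solvent-only controls. After 24 h, DNA extracted, dissolved in TE (10 mM Tris pH 8, 1 mM EDTA), run on 1% agarose, ethidium bromide-stained and imaged under UV; cisplatin as positive control.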

Homo sapiens [4] = species: Homo sapiens; assay: Inhibition of human recombinant topoisomerase 2 assessed as relaxation of supercoiled pBR322 plasmid DNA at 50 uM

SMILES | Activity (Homo sapiens [1]) | pIC50 (HeLa [2]) | pIC50 (HL-60) | pIC50 (NCI-H460) | Activity (Homo sapiens [4]) | Activity (HeLa [3])
Cn1cc2c3c1C(=O)C1=C(NCCS1)C3=NCC2 | Active | 5.72 | 5.57 | 6.02 | – | –
COc1cc2c3c(cn(C)c3c1OC)CCN2 | – | – | – | < 4.22 | – | –
Cn1cc2c3c1C(=O)C(NCCc1c[nH]c4ccccc14)=CC3=NCC2 | – | 5.39 | 5.11 | 5.67 | Active | Active
COc1cccc2c1C(=O)c1c(O)c3c(c(O)c1C2=O)C[C@@](O)(C(=O)CO)C[C@@H]3O[C@H]1C[C@H](N)[C@H](O)[C@H](C)O1 [DOXORUBICIN] | – | – | – | 7.55 | – | –
COc1cc2c3c(cn(C=O)c3c1OC)CCN2C=O | – | – | – | < 4.22 | – | –
Cn1cc2c3c1C(=O)C(NCCc1ccc(O)cc1)=CC3=NCC2 [MAKALUVAMINE K] | – | 5.31 | 5.16 | 4.97 | – | Active
COc1cc(NS(C)(=O)=O)ccc1Nc1c2ccccc2nc2ccccc12 [AMSACRINE] | – | 7.92 | 8.29 | – | – | –
Cn1cc2c3c1C(=O)C(NCCc1c[nH]c4ccc(O)cc14)=CC3=NCC2 | – | – | – | < 4.40 | – | –

Now from value to compound, other results behind:

Activity (Homo sapiens [1]) | pIC50 (HeLa [2]) | pIC50 (HL-60) | pIC50 (NCI-H460) | Activity (Homo sapiens [4]) | SMILES | Activity (HeLa [3])
– | < 4.70 | < 4.70 | 5.05 | – | COC1=CC2=NCCc3cn(C)c(c32)C1=O | –
– | – | – | < 4.40 | – | COc1ccc(CCNC2=CC3=NCCc4cn(C)c(c43)C2=O)cc1 | –
– | – | – | 4.64 | – | C[C@H](NC1=CC2=NCCc3cn(C)c(c32)C1=O)c1ccccc1 | –
– | – | – | < 4.22 | – | COc1cc2c3c(cn(C)c3c1OC)CCN2C=O | –
– | – | – | 5.06 | – | COc1ccc2[nH]cc(CCNC3=CC4=NCCc5cn(C)c(c54)C3=O)c2c1 | –
– | < 4.70 | < 4.70 | 5.11 | – | COc1cc2c3c(c1OC)N(C=O)C(OC)C3CCN2C=O (stereo not drawn) | –
– | 5.26 | 5.51 | 5.21 | – | Cn1cc2c3c1C(=O)C1=C(C3=NCC2)C2(C=CC(=O)C=C2)CCN1 | Active
– | < 4.70 | < 4.70 | 5.26 | – | Cn1cc2c3c1C(=O)C(NCCc1c[nH]c4ccc(F)cc14)=CC3=NCC2 | –
– | – | – | < 4.40 | – | Cn1cc2c3c1C(=O)C(NCc1ccccc1)=CC3=NCC2 | –
– | – | – | < 4.22 | – | COc1cc2c3c(c[nH]c3c1OC)CCN2C=O | –
